According to ChEMBL document CHEMBL1221393, “Effects of structure on inhibitory activity in a series of mechanism-based inhibitors of human neutrophil elastase” (Bioorg Med Chem, 2010):
Active and inactive are the calls of the source. The rule behind the calls is not given here.

Experiments:
[1] = molecular target: T1, Myeloblastin (Homo sapiens) (UniProt P24158); assay: Inhibition of human neutrophil proteinase 3 assessed as residual activity at 8.62
T1 sequence (whole entry): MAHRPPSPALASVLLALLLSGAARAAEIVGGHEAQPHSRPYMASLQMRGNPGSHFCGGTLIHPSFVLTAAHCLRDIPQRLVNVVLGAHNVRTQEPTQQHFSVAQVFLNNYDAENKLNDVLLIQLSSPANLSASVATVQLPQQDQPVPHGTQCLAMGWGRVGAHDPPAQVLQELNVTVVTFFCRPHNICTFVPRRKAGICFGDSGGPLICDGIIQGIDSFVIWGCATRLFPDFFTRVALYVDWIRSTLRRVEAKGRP
Outline: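 Human proteinase 3 (final 34.5 nM) was added with DTNB to 0.1 M HEPES/0.5 M NaCl, pH 7.25, containing inhibitor (final 8.62 μM, from DMSO) and Boc-Ala-Ala-NVa-SBzl. Absorbance at 410 nm was followed for 2 min against a DMSO-only hydrolysis control. % remaining activity = (v/vo)×100, mean of duplicate or triplicate runs.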

[2] = molecular target: T2, Neutrophil elastase (Homo sapiens) (UniProt P08246); assay: Ratio of Kinact to Ki for human neutrophil elastase
T2 sequence (whole entry): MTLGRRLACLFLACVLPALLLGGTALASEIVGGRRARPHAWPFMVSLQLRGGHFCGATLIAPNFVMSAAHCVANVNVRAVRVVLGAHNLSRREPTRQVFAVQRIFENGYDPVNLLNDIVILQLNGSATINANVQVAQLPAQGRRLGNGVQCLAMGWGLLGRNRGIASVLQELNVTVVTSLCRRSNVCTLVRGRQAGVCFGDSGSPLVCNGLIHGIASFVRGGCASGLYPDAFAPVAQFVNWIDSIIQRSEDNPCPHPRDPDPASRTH
Outline: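 Progress-curve method: 10 nM HNE, MeOSuc-AAPV p-nitroanilide (105 μM) and inhibitor at several inhibitor-to-enzyme ratios in 0.1 M HEPES/0.5 M NaCl, pH 7.25, 2.5% DMSO. p-Nitroaniline release was monitored continuously at 410 nm. kobs came from nonlinear fitting of absorbance versus time; kinact/KI = kobs/[I], corrected for substrate concentration. Determined in duplicate.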

[3] = molecular target: T2, Neutrophil elastase (Homo sapiens); assay: Inhibition of human neutrophil elastase at 7 uM; conditions: TDE = time-dependent effect
Outline: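 HNE (700 nM) incubated with inhibitor (7 μM) in 0.1 M HEPES/0.5 M NaCl, pH 7.25, 1% DMSO, in a constant-temperature bath. Aliquots were taken at intervals and added to MeOSuc-Ala-Ala-Pro-Val p-nitroanilide. Residual activity was read as absorbance at 410 nm over 60 s and expressed as percent remaining activity versus time.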

SMILES | percent remaining activity [1] | Ratio [2] | inhibition [3]
CC(C)C[C@H]1C(=O)N(COC(=O)c2ccccc2O)S(=O)(=O)N1Cc1ccccc1 | inactive | 1.09e+06 | 
CC(C)C[C@H]1C(=O)N(COC(=O)C(C)c2ccc(C(=O)c3ccccc3)cc2)S(=O)(=O)N1C (some centres undefined) | inactive | 540000 | 
CC(C)Cc1ccc(C(C)C(=O)OCN2C(=O)[C@H](CC(C)C)N(Cc3ccccc3)S2(=O)=O)cc1 (some centres undefined) | inactive | 1580 | 
CC(=O)Oc1ccccc1C(=O)OCN1C(=O)[C@H](CC(C)C)N(Cc2ccccc2)S1(=O)=O | inactive | 1.06e+06 | 
CC(C)C[C@H]1C(=O)N(COC(=O)C(C)c2ccc(C(=O)c3ccccc3)cc2)S(=O)(=O)N1Cc1ccccc1 (some centres undefined) | inactive | 31000 | 
CC(C)C[C@H]1C(=O)N(COC(=O)CCc2ccccc2)S(=O)(=O)N1Cc1ccccc1 | inactive | 3200 | 
CC(C)C[C@H]1C(=O)N(COC(=O)CCc2ccccc2)S(=O)(=O)N1C | inactive | 296000 | 
CC(C)C[C@H]1C(=O)N(COC(=O)C(C)c2ccc(Oc3ccccc3)cc2)S(=O)(=O)N1C (some centres undefined) | inactive | 501000 | 
CC(C)C[C@H]1C(=O)N(COC(=O)Cc2ccccc2Nc2c(Cl)cccc2Cl)S(=O)(=O)N1Cc1ccccc1 | inactive | 1330 | tde
CC(C)C[C@H]1C(=O)N(COC(=O)Cc2ccccc2)S(=O)(=O)N1Cc1ccccc1 | inactive | 63800 | 
CC(C)C[C@H]1C(=O)N(COC(=O)c2ccccc2O)S(=O)(=O)N1C | inactive | 336000 | 
CC(C)C[C@H]1C(=O)N(COC(=O)C(C)c2ccc(Oc3ccccc3)cc2)S(=O)(=O)N1Cc1ccccc1 (some centres undefined) | inactive | 1770 | 
CC(=O)Oc1ccccc1C(=O)OCN1C(=O)[C@H](CC(C)C)N(C)S1(=O)=O | inactive | 419000 | 
CC(C)C[C@H]1C(=O)N(COC(=O)Cc2ccccc2)S(=O)(=O)N1C | inactive | 357000 | 
CC(C)C[C@H]1C(=O)N(COC(=O)Cc2ccccc2Nc2c(Cl)cccc2Cl)S(=O)(=O)N1C | inactive | 981000 | tde
CC(C)Cc1ccc(C(C)C(=O)OCN2C(=O)[C@H](CC(C)C)N(C)S2(=O)=O)cc1 (some centres undefined) | inactive | 201000 | 
